The source made the active and inactive calls. The calls are words filed in the database; no cut-off is given here.

This passage reports inhibition and IC50 results from ChEMBL document CHEMBL1154078, “Synthesis of novel purine nucleosides towards a selective inhibition of human butyrylcholinesterase” (Bioorg Med Chem, 2009).

The target in one test is T1, Cholinesterase (Homo sapiens, UniProt P06276). The experiment in a line: Inhibition of BChE in human serum assessed as hydrolysis of butyrylthiocholine at 10 ug/mL by Ellman's method. In a few lines: (§1)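 Human serum BChE (0.44 U/mL solution) in 0.1 M phosphate buffer pH 8.0 with S-butyrylthiocholine iodide and DTNB. Absorbance at 410 nm followed kinetically for 4 min at 30 °C, at least four replicates. Inhibition % = 100 − 100·V/V_max, where V_max comes from blanks without inhibitor; one-sided t-test. IC50 obtained by non-linear regression of the dose–response, given as mean ± SEM.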
T1 sequence (P06276 whole entry): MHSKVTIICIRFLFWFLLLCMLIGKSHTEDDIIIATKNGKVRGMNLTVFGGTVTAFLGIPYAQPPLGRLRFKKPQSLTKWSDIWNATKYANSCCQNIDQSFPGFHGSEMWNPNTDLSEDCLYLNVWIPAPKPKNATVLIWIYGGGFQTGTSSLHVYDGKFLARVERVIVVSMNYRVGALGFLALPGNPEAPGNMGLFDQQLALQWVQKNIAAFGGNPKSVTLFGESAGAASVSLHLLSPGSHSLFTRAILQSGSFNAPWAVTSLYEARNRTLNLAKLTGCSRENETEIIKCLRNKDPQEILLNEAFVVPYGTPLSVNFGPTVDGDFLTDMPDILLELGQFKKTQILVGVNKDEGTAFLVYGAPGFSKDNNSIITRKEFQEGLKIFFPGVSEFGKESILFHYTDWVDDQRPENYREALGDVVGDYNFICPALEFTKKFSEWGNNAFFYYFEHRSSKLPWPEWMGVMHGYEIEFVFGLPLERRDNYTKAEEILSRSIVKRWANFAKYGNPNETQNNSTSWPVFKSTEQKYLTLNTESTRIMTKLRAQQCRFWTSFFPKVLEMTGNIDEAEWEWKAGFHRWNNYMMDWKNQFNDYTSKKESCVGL
On the technique in general: In Ellman's method for cholinesterases, released thiocholine reacts with DTNB.
In the case of `CO[C@H]1O[C@@H]([C@H](O)C(=O)OCc2ccccc2)[C@@H](OCc2ccccc2)[C@@]2(OCc3ccccc3)[C@@H](OCc3ccccc3)CO[C@@H]12`, the inhibition (as a rule, the percentage by which the read-out fell short of the control) stood at 8%.

`CC(=O)Nc1nc(Cl)c2ncn([C@@H]3O[C@H](COC(C)=O)[C@@H](OCc4ccccc4)[C@@]4(OCc5ccccc5)[C@@H](OCc5ccccc5)CO[C@@H]34)c2n1`: the inhibition was 11%.

As for `C=C[C@H](O)[C@@H]1O[C@H](OC)[C@@H]2OC[C@H](OCc3ccccc3)[C@]2(OCc2ccccc2)[C@@H]1OCc1ccccc1`, the inhibition turned out to be 54%.

Consider `C=C[C@@H](O)[C@@H]1O[C@H](OC)[C@@H]2OC[C@H](OCc3ccccc3)[C@]2(OCc2ccccc2)[C@@H]1OCc1ccccc1`, for which the inhibition was 23%.

With `CO[C@H]1O[C@H](CO)[C@@H](OCc2ccccc2)[C@@]2(OCc3ccccc3)[C@@H](OCc3ccccc3)CO[C@@H]12`, the inhibition is less than 5%.

Regarding `CC(=O)Nc1nc(Cl)c2c(ncn2[C@@H]2O[C@H](COC(C)=O)[C@@H](OCc3ccccc3)[C@@]3(OCc4ccccc4)[C@@H](OCc4ccccc4)CO[C@@H]23)n1`, the inhibition came to 85%.

The target of a further test is T1, Cholinesterase. The test can be described thus: Inhibition of BChE in human serum assessed as hydrolysis of butyrylthiocholine at 100 ug/mL by Ellman's method. In kind it is cell-free. The method in brief:
as §1
On to `CO[C@H]1O[C@H](COC(=O)c2ccccc2)[C@@H](OC(=O)c2ccccc2)[C@@]2(OC(=O)c3ccccc3)[C@@H](OC(=O)c3ccccc3)CO[C@@H]12`, for which the inhibition stood at 7%.

Consider `CO[C@H]1O[C@@H]([C@H](O)C(=O)OCc2ccccc2)[C@@H](OCc2ccccc2)[C@@]2(OCc3ccccc3)[C@@H](OCc3ccccc3)CO[C@@H]12`, for which the inhibition amounted to 55%.

On to `CO[C@H]1O[C@H](CO)[C@@H](O)[C@@]2(O)[C@@H](O)CO[C@@H]12`, for which the inhibition was less than 5%.

Consider `CO[C@H]1O[C@H](COC(C)=O)[C@@H](OC(C)=O)[C@@]2(OC(C)=O)[C@@H](OC(C)=O)CO[C@@H]12`, for which the inhibition was less than 5%.

Turning to `CC(=O)Nc1nc(Cl)c2ncn([C@@H]3O[C@H](COC(C)=O)[C@@H](OCc4ccccc4)[C@@]4(OCc5ccccc5)[C@@H](OCc5ccccc5)CO[C@@H]34)c2n1`, the inhibition is 48%.

`C=C[C@H](O)[C@@H]1O[C@H](OC)[C@@H]2OC[C@H](OCc3ccccc3)[C@]2(OCc2ccccc2)[C@@H]1OCc1ccccc1`: the inhibition came out at 76%.

`C=C[C@@H](O)[C@@H]1O[C@H](OC)[C@@H]2OC[C@H](OCc3ccccc3)[C@]2(OCc2ccccc2)[C@@H]1OCc1ccccc1`: the inhibition was determined as 73%.

Regarding `CO[C@H]1O[C@H](CO)[C@@H](OCc2ccccc2)[C@@]2(OCc3ccccc3)[C@@H](OCc3ccccc3)CO[C@@H]12`, the inhibition was determined as 60%.

Regarding `CC(=O)Nc1nc(Cl)c2c(ncn2[C@@H]2O[C@H](COC(C)=O)[C@@H](OCc3ccccc3)[C@@]3(OCc4ccccc4)[C@@H](OCc4ccccc4)CO[C@@H]23)n1`, the inhibition turned out to be 84%.

The target of a further test is T1, Cholinesterase. The test can be described thus: Inhibition of BChE in human serum assessed as hydrolysis of butyrylthiocholine at 0.1 ug/mL by Ellman's method. The method in brief: as §1
Turning to `CC(=O)Nc1nc(Cl)c2c(ncn2[C@@H]2O[C@H](COC(C)=O)[C@@H](OCc3ccccc3)[C@@]3(OCc4ccccc4)[C@@H](OCc4ccccc4)CO[C@@H]23)n1`, the inhibition turned out to be 20%.

The target in the next test is T1, Cholinesterase. The experiment in a line: Inhibition of BChE in human serum assessed as hydrolysis of butyrylthiocholine by Ellman's method. It is filed as cell-free. In a few lines:
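Human serum BChE (0.44 U/mL solution) in 0.1 M phosphate buffer pH 8.0 with S-butyrylthiocholine iodide and DTNB. Absorbance at 410 nm followed kinetically for 4 min at 30 °C, at least four replicates. IC50 obtained by non-linear regression of the dose–response, given as mean ± SEM.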
In the case of `CO[C@H]1O[C@@H]([C@H](O)C(=O)OCc2ccccc2)[C@@H](OCc2ccccc2)[C@@]2(OCc3ccccc3)[C@@H](OCc3ccccc3)CO[C@@H]12`, the concentration for half-maximal inhibition (IC50) (usually the point on the concentration scale where inhibition reaches its midpoint) amounted to 133 µM.

In the case of `C=C[C@H](O)[C@@H]1O[C@H](OC)[C@@H]2OC[C@H](OCc3ccccc3)[C@]2(OCc2ccccc2)[C@@H]1OCc1ccccc1`, the IC50 worked out at 31 µM.

As for `C=C[C@@H](O)[C@@H]1O[C@H](OC)[C@@H]2OC[C@H](OCc3ccccc3)[C@]2(OCc2ccccc2)[C@@H]1OCc1ccccc1`, the IC50 was found to be 50 µM.

Turning to `CO[C@H]1O[C@H](CO)[C@@H](OCc2ccccc2)[C@@]2(OCc3ccccc3)[C@@H](OCc3ccccc3)CO[C@@H]12`, the IC50 is 148 µM.

For `CC(=O)Nc1nc(Cl)c2c(ncn2[C@@H]2O[C@H](COC(C)=O)[C@@H](OCc3ccccc3)[C@@]3(OCc4ccccc4)[C@@H](OCc4ccccc4)CO[C@@H]23)n1`, the 50% inhibitory concentration (IC50) amounted to 0.76 µM.

The target in the next test is T2, Acetylcholinesterase (Bos taurus) (UniProt P23795).
T2 sequence (whole entry): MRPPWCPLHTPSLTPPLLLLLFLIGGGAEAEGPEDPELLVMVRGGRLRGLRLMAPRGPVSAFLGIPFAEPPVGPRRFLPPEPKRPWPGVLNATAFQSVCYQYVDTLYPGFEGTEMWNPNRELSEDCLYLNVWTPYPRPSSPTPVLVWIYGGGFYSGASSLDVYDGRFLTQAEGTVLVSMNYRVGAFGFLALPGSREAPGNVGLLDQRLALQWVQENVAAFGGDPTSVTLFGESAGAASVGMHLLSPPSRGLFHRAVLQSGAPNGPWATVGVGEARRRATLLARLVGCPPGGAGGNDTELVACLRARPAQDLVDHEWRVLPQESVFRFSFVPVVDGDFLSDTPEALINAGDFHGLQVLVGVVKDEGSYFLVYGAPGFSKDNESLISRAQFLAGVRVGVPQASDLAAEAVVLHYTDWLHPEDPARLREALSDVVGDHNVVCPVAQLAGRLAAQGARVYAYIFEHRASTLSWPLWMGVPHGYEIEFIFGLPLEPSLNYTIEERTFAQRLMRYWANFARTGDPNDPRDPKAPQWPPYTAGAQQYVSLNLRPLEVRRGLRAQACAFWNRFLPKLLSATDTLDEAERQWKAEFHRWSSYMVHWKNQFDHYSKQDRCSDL
The test can be described thus: Inhibition of AChE in bovine erythrocytes assessed as hydrolysis of acetylthiocholine by Ellman's method. The method in brief:
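Bovine erythrocyte AChE (1.32 U/mL solution) in 0.1 M phosphate buffer pH 8.0 with acetylthiocholine iodide and DTNB. Yellow product read kinetically at 410 nm for 4 min at 30 °C. Rates compared with no-inhibitor V_max; inhibition % = 100 − 100·V/V_max. At least four replicates. One-sided t-test against 0% inhibition.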
As for `CO[C@H]1O[C@H](COC(=O)c2ccccc2)[C@@H](OC(=O)c2ccccc2)[C@@]2(OC(=O)c3ccccc3)[C@@H](OC(=O)c3ccccc3)CO[C@@H]12`, the inhibition result was “inactive”.

As for `CO[C@H]1O[C@@H]([C@H](O)C(=O)OCc2ccccc2)[C@@H](OCc2ccccc2)[C@@]2(OCc3ccccc3)[C@@H](OCc3ccccc3)CO[C@@H]12`, the inhibition result was “inactive”.

Consider `CO[C@H]1O[C@H](CO)[C@@H](O)[C@@]2(O)[C@@H](O)CO[C@@H]12`, for which the inhibition entry was “inactive”.

With `CO[C@H]1O[C@H](COC(C)=O)[C@@H](OC(C)=O)[C@@]2(OC(C)=O)[C@@H](OC(C)=O)CO[C@@H]12`, the inhibition result was “inactive”.

With `CC(=O)Nc1nc(Cl)c2ncn([C@@H]3O[C@H](COC(C)=O)[C@@H](OCc4ccccc4)[C@@]4(OCc5ccccc5)[C@@H](OCc5ccccc5)CO[C@@H]34)c2n1`, the inhibition result is “inactive”.

As to `C=C[C@H](O)[C@@H]1O[C@H](OC)[C@@H]2OC[C@H](OCc3ccccc3)[C@]2(OCc2ccccc2)[C@@H]1OCc1ccccc1`, the inhibition entry is “inactive”.

For `C=C[C@@H](O)[C@@H]1O[C@H](OC)[C@@H]2OC[C@H](OCc3ccccc3)[C@]2(OCc2ccccc2)[C@@H]1OCc1ccccc1`, the inhibition entry is “inactive”.

In the case of `CO[C@H]1O[C@H](CO)[C@@H](OCc2ccccc2)[C@@]2(OCc3ccccc3)[C@@H](OCc3ccccc3)CO[C@@H]12`, the inhibition result is “inactive”.

For the compound `CC(=O)Nc1nc(Cl)c2c(ncn2[C@@H]2O[C@H](COC(C)=O)[C@@H](OCc3ccccc3)[C@@]3(OCc4ccccc4)[C@@H](OCc4ccccc4)CO[C@@H]23)n1`, the inhibition entry was “inactive”.

The next test deals with T1, Cholinesterase. The test can be described thus: Inhibition of BChE in human serum assessed as hydrolysis of butyrylthiocholine at 1 ug/mL by Ellman's method. It is filed as cell-free. In a few lines:
as §1
In the case of `C=C[C@H](O)[C@@H]1O[C@H](OC)[C@@H]2OC[C@H](OCc3ccccc3)[C@]2(OCc2ccccc2)[C@@H]1OCc1ccccc1`, the inhibition was 4%.

For `CC(=O)Nc1nc(Cl)c2c(ncn2[C@@H]2O[C@H](COC(C)=O)[C@@H](OCc3ccccc3)[C@@]3(OCc4ccccc4)[C@@H](OCc4ccccc4)CO[C@@H]23)n1`, the inhibition was determined as 70%.
